From ChEMBL document CHEMBL1122868, “New antiallergic pyrano [3,2-g]quinoline-2,8-dicarboxylic acids with potential for the topical treatment of asthma” (1985)
The source made the active and inactive calls. No cut-off for these calls is given here.

Legend:
[1] = tested on: Canis familiaris; experiment: Percent inhibition by dog hypotension screen assay at 10 ug/Kg per min for 15 min.; format: functional; conditions: Canis lupus familiaris, 0.25 h
[2] = species on record: Rattus norvegicus; experiment: Inhibitory dose by PCA test […].; format: functional; conditions: read-out: ID50 (the source's name)
Outline: (§1)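 Rat passive cutaneous anaphylaxis. Female rats (100 g) sensitized intradermally with 0.1 mL rat anti-egg albumin reaginic serum diluted in saline. After 24 h, rats were challenged i.v. with egg albumin, Evans Blue and saline, with the compound in saline given in the same injection. Reactions measured at 20 min; groups of five. ID50 taken from a log-dose regression of 20–80% inhibition.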

[3] = tested on: Canis familiaris; experiment: Activity index by dog hypotension screen assay at 10 ug/Kg per min for 15 min.; format: functional, Canis lupus familiaris
[4] = species on record: Rattus norvegicus; experiment: Potency ratio to that of sodium cromoglycate (1.0) using PCA test.; format: functional
Outline: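 Passive cutaneous anaphylaxis in female rats sensitized with reaginic anti-egg albumin serum and challenged i.v. at 24 h with antigen plus Evans Blue. Compound in saline was co-injected with antigen; groups of five. Sodium cromoglycate ID50 was determined in each experiment. Potency ratio = ID50(sodium cromoglycate)/ID50(compound), with ID50s from regression lines of inhibition against log dose.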

[5] = tested on: Canis familiaris; experiment: Percent inhibition was evaluated by dog hypotension screen assay at 10 ug/Kg per min for 15 min; inactive; format: functional, organism-based; conditions: Canis lupus familiaris
Outline: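 In anaesthetized beagles (pentobarbitone 30 mg/kg i.v.), hypotensive responses to a standardized bolus of sodium cromoglycate were established. Test compound was infused i.v. for 15 min, and the cromoglycate bolus was repeated at the end of the infusion and every 30 min over 3 h. Percent inhibition was expressed as area under the curve over 3 h; single experiments.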

[6] = tested on: Monkey; experiment: (§2) Ability to inhibit histamine release from monkey lung lavage cells; format: functional, Cercopithecidae
[7] = species on record: Rattus norvegicus; experiment: Ability to inhibit histamine release from rat peritoneal mast cells.; format: functional
[8] = species on record: Rattus norvegicus; experiment: Ability to inhibit histamine release from rat peritoneal mast cells using PCA assay.; format: functional; outline: as §1
[9] = species on record: Rattus norvegicus; experiment: Compound was evaluated to induce phosphorylation of the 78000 molecular weight mast cell protein; Active to induce phosphorylation; format: functional
[10] = tested on: Monkey; experiment: as §2; format: functional; conditions: Cercopithecidae, in Primates
[11] = species on record: Canis familiaris; experiment: Relative activity in dog hypotension; format: functional, Canis lupus familiaris
[12] = tested on: Canis familiaris; experiment: Activity index was evaluated by dog hypotension screen assay at 20 ug/Kg per min for 15 min; format: functional, Canis lupus familiaris
[13] = species on record: Rattus norvegicus; experiment: Ability to inhibit histamine release from rat peritoneal mast cells; format: functional
[14] = tested on: Canis familiaris; experiment: Percent inhibition was evaluated by dog hypotension screen assay at 50 ug/Kg per min for 15 min; format: functional; conditions: Canis lupus familiaris, 0.25 h
[15] = tested on: Canis familiaris; experiment: Activity index was evaluated by dog hypotension screen assay at 50 ug/Kg per min for 15 min; format: functional, Canis lupus familiaris

Compound	inhibition in vivo at 10 µg/kg/min [1]	ED50 [2]	Activity index [3]	Potency ratio [4]	other results
CCCc1c2oc(C(=O)[O-])cc(=O)c2cc2c(=O)cc(C(=O)[O-])n(C)c12.[Na+].[Na+]	55%	0.21 mg/kg	5.5	6.6	
O=C([O-])c1cc(Cl)c2cc3c(=O)cc(C(=O)[O-])oc3cc2n1.[Na+].[Na+]		4.23 mg/kg	0	0.72	inhibition [5]: inactive
CCCc1c2nc(C(=O)[O-])cc(NCC)c2cc2c(=O)cc(C(=O)[O-])oc12.[Na+].[Na+]	42%	0.18 mg/kg	4.2	13.8	
CCCc1c2nccc(Cl)c2cc2c(=O)cc(C(=O)[O-])oc12.[Na+]	48%	5.38 mg/kg	4.8	0.2	
CCCc1c2oc(C(=O)[O-])cc(=O)c2cc2c(=O)cc(C(=O)[O-])n(CC)c12.[Na+].[Na+] [NEDOCROMIL SODIUM]	60%	0.95 mg/kg	6	1.1	Relative potency [6]: 190; Potency [7]: 1; Potency [8]: 1.1; Potency [9]: Active to induce phosphorylation; IC30 [10]: 5.2 µM; Relative activity [11]: 1.9
CCCc1c2nc(C(=O)[O-])cc(O)c2cc2c(=O)cc(C(=O)[O-])oc12.[Na+].[Na+]	65%	0.03 mg/kg	6.5	80	
CCCc1c2nc(C(=O)[O-])cc(Br)c2cc2c(=O)cc(C(=O)[O-])oc12.[Na+].[Na+]	48%	0.55 mg/kg	4.8	4.62	
CCCc1c2nc(C(=O)[O-])cc(Cl)c2cc2c(=O)cc(C(=O)[O-])oc12.[Na+].[Na+]	72%	1.38 mg/kg	7.2		
Cc1c2nc(C(=O)[O-])cc(O)c2cc2c(=O)cc(C(=O)[O-])oc12.[Na+].[Na+]	66%	0.11 mg/kg	6.6	12.7	
CCCc1c2nc(C(=O)[O-])cc(OCC)c2cc2c(=O)cc(C(=O)[O-])oc12.[Na+].[Na+]	32%	0.3 mg/kg	3.2	8.47	
CCCc1c2oc(C(=O)[O-])cc(=O)c2cc2c(=O)cc(C(=O)[O-])n(CCC)c12.[Na+].[Na+]	28%	3.71 mg/kg	2.8	0.43	
CCCc1c2nc(C(=O)[O-])cc(S(=O)(=O)c3ccccc3)c2cc2c(=O)cc(C(=O)[O-])oc12.[Na+].[Na+]	39%	0.3 mg/kg	3.9	9.9	
CCCc1c2nc(C(=O)[O-])cc(Oc3ccccc3)c2cc2c(=O)cc(C(=O)[O-])oc12.[Na+].[Na+]	68%	1.12 mg/kg	6.8	1.75	
CCCc1c2nc(C(=O)[O-])cc(NC)c2cc2c(=O)cc(C(=O)[O-])oc12.[Na+].[Na+]		0.22 mg/kg		7.13	Activity index [12]: 4; Relative potency [6]: 35; Potency [8]: 7.1; Potency [9]: Active to induce phosphorylation; Potency [13]: 6; IC30 [10]: 28.5 µM; Relative activity [11]: 1.25
CCCc1c2nc(C(=O)[O-])cc(N)c2cc2c(=O)cc(C(=O)[O-])oc12.[Na+].[Na+]		0.31 mg/kg		8.25	Activity index [12]: 4.1
CCCc1c2nc(C(=O)[O-])cc(N(C)C(C)=O)c2cc2c(=O)cc(C(=O)[O-])oc12.[Na+].[Na+]		4.02 mg/kg		0.88	Activity index [12]: 1

Compound	inhibition in vivo at 10 µg/kg/min [1]	ED50 [2]	Activity index [3]	Potency ratio [4]	other results
CCCc1c2nc(C(=O)[O-])cc(OC)c2cc2c(=O)cc(C(=O)[O-])oc12.[Na+].[Na+]	43%	0.3 mg/kg	4.3	8.35	
O=C([O-])c1cc(O)c2cc3c(=O)cc(C(=O)[O-])oc3cc2n1.[Na+].[Na+]	78%	0.22 mg/kg	7.8	11.6	
CCCc1c2nccc(O)c2cc2c(=O)cc(C(=O)[O-])oc12.[Na+]		6.03 mg/kg		0.35	
CCCc1c2nc(C(=O)[O-])cc(SCC)c2cc2c(=O)cc(C(=O)[O-])oc12.[Na+].[Na+]	59%	0.14 mg/kg	5.9	11.1	
CCCc1c2nc(C(=O)[O-])cc(Sc3ccccc3)c2cc2c(=O)cc(C(=O)[O-])oc12.[Na+].[Na+]	66%	1.87 mg/kg	6.6	1.78	
CCCc1c2nc(C(=O)[O-])cc(N3CCCC3)c2cc2c(=O)cc(C(=O)[O-])oc12.[Na+].[Na+]	57%	0.86 mg/kg	5.7	4.13	
CCCc1c2nc(C(=O)O)cc(C)c2cc2c(=O)cc(C(=O)O)oc12	66%	0.71 mg/kg	6.6	2.97	
CCCc1c(C(=O)[O-])nc2c(CCC)c3oc(C(=O)[O-])cc(=O)c3cc2c1Cl.[Na+].[Na+]		2.45 mg/kg	0	1.14	inhibition [5]: inactive
CCCc1c2nc(C(=O)[O-])cc(O)c2cc2c(=O)ccoc12.[Na+]		0.78 mg/kg		6.5	
CCn1c(C(=O)[O-])cc(=O)c2cc3c(=O)cc(C(=O)[O-])oc3cc21.[Na+].[Na+]	76%	10 mg/kg	7.6	0.16	
CC=Cc1c2oc(C(=O)O)cc(=O)c2cc2c(=O)cc(C(=O)O)n(CC)c12	84%				
CC(C)CCn1c(C(=O)O)cc(=O)c2cc3c(=O)cc(C(=O)O)oc3cc21		2.05 mg/kg		0.54	inhibition in vivo at 50 µg/kg/min [14]: 68%; Activity index [15]: 1.4
CCCc1c2nc(C(=O)[O-])ccc2cc2c(=O)cc(C(=O)[O-])oc12.[Na+].[Na+]	38%	7.11 mg/kg	3.8	0.35	
CCCc1c2nc(C(=O)[O-])cc(Nc3ccccc3)c2cc2c(=O)cc(C(=O)[O-])oc12.[Na+].[Na+]		0.57 mg/kg		3.47	Activity index [12]: 3
CCCc1c(C(=O)[O-])nc2c(CCC)c3oc(C(=O)[O-])cc(=O)c3cc2c1O.[Na+].[Na+]	6%	0.14 mg/kg	0.6	10.9	
C=CCc1c2nc(C(=O)[O-])cc(Cl)c2cc2c(=O)cc(C(=O)[O-])oc12.[Na+].[Na+]	21%	2.4 mg/kg	2.1	1.09	
